Laboratory results from PubChem BioAssay.
Results filed as inconclusive are left out.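 The calls were made as follows, unless noted: active = viability increase at or above a cutoff of the median across tested compounds plus 3 SD (cut at about 8.5% in these data, passing the limit was not always enough); inconclusive = some gains above the cutoff, reason not given; inactive = the rest.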

Key:
[1] = S. cerevisiae growth inhibition in permissive medium (OD615), pilot counter-assay for S. cerevisiae lifespan shortening project, permissive growth control (AID 705;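 active = growth inhibition above 25% in both replicates, a cutoff set 3 SD above the mean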); conditions: OD615, 24 h, at 10 µM, hits give high values
Procedure, shortened: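 System: S. cerevisiae with engineered DeaD lifespan system / Measured by: absorbance (optical density) at 615 nm / Read-out: reduction in yeast growth (OD615) / Times: 4 h cell pre-growth, 24 h exposure at 30 °C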

[2] = S. cerevisiae growth inhibition in restrictive medium, OD615, pilot screen, restrictive growth control, yeast lifespan reduction project (AID 706;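 active = growth inhibition above a set limit, 3 SD over mean compound inhibition, in both replicates, cut at about 43% in these data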;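 also: modified DeaD lifespan yeast strain shifted to restrictive glucose medium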); conditions: OD615, 48 h, at 10 µM, hits give high values
Procedure, shortened: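 System: Engineered S. cerevisiae DeaD strain | Buffer or medium: Glucose-based CSMM-D restrictive medium | Schedule: 4 h pre-incubation, 48 h exposure at 30 °C | Technique: Optical density at 615 nm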

[3] = doxorubicin toxicity protection in MRP-1 cells – H69AR cells, CellTiter-Glo, duplicate, MRP-1 activator project, pilot screen (AID 807); conditions: H69AR viability with doxorubicin, CellTiter-Glo luminescence; at 10 µM; hits give high values;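 also: compound pretreatment 18-22 h then 72 h combined with doxorubicin; 0% = doxorubicin alone and 100% = vehicle without doxorubicin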
[4] = viability of HCT116 without oncogenic beta-catenin – human colon tumor cells, pilot screen (AID 823;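 active = cell viability at or below a set limit in both duplicate runs, the limit being the all-compound median minus 4 SD, cut at about 23% in these data, passing the limit was not always enough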;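 also: 0% = wells killed by 20 µM Hyamine and 100% = untreated DMSO cell wells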); conditions: HCT116 beta-catenin knockout viability, CellTiter-Glo, 60 h; at 10 µM; hits give low values
[5] = viability of PTEN-null HCT116 cells – cell-based, HCT116 clonal line, CellTiter-Glo, pilot screen (AID 824;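 active = viability at or below 27.92% in each of two runs, the all-compound median minus 4 SD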;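 also: 0% = 20 µM Hyamine control and 100% = vehicle cell control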); conditions: HCT116 PTEN-deleted viability, 60 h, at 10 µM, hits give low values
[6] = RAM pathway blockade in budding yeast – dse1pr::URA3 reporter, 5-FOA selection, pilot screen (AID 869;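 active = inhibition over a set limit, the all-compound mean plus 3 SD, in both replicate runs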;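 also: 0% = DMSO wells with no growth and 100% = 10 µM 1-NA-PP1 with full growth; RAM network block rescues cells from 5-FOA so hits raise OD615 growth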); conditions: S. cerevisiae dse1pr::URA3 5-FOA growth, OD615, 2 d; at 10 µM; hits give high values; strain carries analog-sensitive mutant Cbk1 kinase
[7] = RAM signaling pathway blockade in yeast – S. cerevisiae, Pdr1DBD-CYC8 efflux-inhibited sensitized strain, primary screen (AID 1298;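 active = RAM network inhibition above 8.4% in each of two replicates, 3 SD over the compound average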;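 also: 0% = DMSO untreated cells without growth and 100% = 10 µM 1-NA-PP1 full growth; higher means more yeast growth rescued from 5-FOA killing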); conditions: S. cerevisiae cbk1-as DSE1-URA3 strain, 5-FOA growth OD615, 2 d; at 50 µM; hits give high values

CCCC(=O)C1=C(SCC)CC(C)(C)C(C(=O)OC)C1=O (stereo unspecified)
inactive: growth inhibition [1] -14.4% | growth inhibition [2] -21.5% | viability increase [3] -2.57% | viability [4] 86.5% | viability [5] 91.8% | inhibition [6] -0.035% | RAM network inhibition [7] 3.4%

CC(C)c1ccc(NC(=O)c2cnn(-c3ccccc3)c2NC(=O)c2ccco2)cc1
inactive: growth inhibition [1] -2.46% | growth inhibition [2] 0.43% | viability increase [3] -4.1% | viability [4] 89.7% | viability [5] 85.6% | inhibition [6] 1.9% | RAM network inhibition [7] 5.45%

O=C(c1cc(-c2ccccc2O)on1)N1CCCC1
inactive: growth inhibition [1] -4.15% | growth inhibition [2] -3.9% | viability increase [3] -4.17% | viability [4] 105% | viability [5] 90.7% | inhibition [6] 3.37% | RAM network inhibition [7] 6.42%

CCOC(=O)C(C)Sc1nnc(Cn2c(=O)sc3ccccc32)n1-c1ccccc1 (stereo unspecified)
inactive: growth inhibition [1] 2.42% | growth inhibition [2] -4.57% | viability increase [3] -0.22% | viability [4] 95.6% | viability [5] 92.6% | inhibition [6] 1.81% | RAM network inhibition [7] 0.1%

CC(=O)N(c1ccccc1)C1SC(=O)N(c2ccccc2)C1=O (stereo unspecified)
inactive: growth inhibition [1] -15.9% | growth inhibition [2] -9.37% | viability increase [3] -0.06% | viability [4] 97.9% | viability [5] 99.7% | inhibition [6] 3.73% | RAM network inhibition [7] 6.65%

CCc1nnc(NC(=O)c2ccc(S(=O)(=O)N(CCOC)CCOC)cc2)s1
inactive: growth inhibition [1] -9.86% | growth inhibition [2] -3% | viability increase [3] 3.39% | viability [4] 115% | viability [5] 107% | inhibition [6] 0.77% | RAM network inhibition [7] 1.29%

Cc1ccccc1-n1c(C)nc2ccccc21
inactive: growth inhibition [1] -17.5% | growth inhibition [2] -1.88% | viability increase [3] -0.13% | viability [4] 95.9% | viability [5] 93.7% | inhibition [6] 1.79% | RAM network inhibition [7] 1.56%

CC(=O)c1ccc(N2CCN(C(=O)c3cc4c(-c5ccccc5F)nn(C)c4s3)CC2)cc1
inactive: growth inhibition [1] 3.9% | growth inhibition [2] 2.33% | viability increase [3] -2.9% | viability [4] 66% | viability [5] 78% | inhibition [6] 2.27% | RAM network inhibition [7] 6.5%

Cn1c(Cn2c(=O)sc3ccccc32)nnc1SCC(=O)Nc1cccc(F)c1
inactive: growth inhibition [1] -12% | growth inhibition [2] -5.46% | viability increase [3] -2.58% | viability [4] 97.3% | viability [5] 93.4% | inhibition [6] 1.9% | RAM network inhibition [7] 1.86%

COCC(=O)Nc1cc(=O)n(C)c(=O)n1C
inactive: growth inhibition [1] -4.37% | growth inhibition [2] -24.4% | viability increase [3] -1.62% | viability [4] 100% | viability [5] 94.4% | inhibition [6] 1.73% | RAM network inhibition [7] -0.05%

Cn1c(=O)c2c(SCC(=O)N3CCC(Cc4ccccc4)CC3)nc(C3CC3)nc2n(C)c1=O
inactive: growth inhibition [1] -0.44% | growth inhibition [2] -9.93% | viability increase [3] -1.06% | viability [4] 92.9% | viability [5] 88.1% | inhibition [6] 1.28% | RAM network inhibition [7] 0.47%

Cc1ccc(-n2c(SCC(=O)Nc3cc(C)on3)nc3c(c2=O)SC(C)C3)cc1 (stereo unspecified)
inactive: growth inhibition [1] -1.77% | growth inhibition [2] -14.4% | viability increase [3] -2.56% | viability [4] 87.5% | viability [5] 88.4% | inhibition [6] 0.5% | RAM network inhibition [7] 2.13%

CN1CCN(c2ccccc2NC(=O)Cc2cn(C)c3ccccc23)CC1
inactive: growth inhibition [1] 3.05% | growth inhibition [2] -4.69% | viability increase [3] -2.96% | viability [4] 92.8% | viability [5] 93.7% | inhibition [6] -0.845% | RAM network inhibition [7] 2.59%

COc1cc(NC(=O)c2cc3c(=O)n(C)c4ccccc4c3n2C)cc(OC)c1OC
inactive: growth inhibition [1] 1.8% | growth inhibition [2] 7.94% | viability increase [3] -3.3% | viability [4] 106% | viability [5] 95.7% | inhibition [6] 3.3% | RAM network inhibition [7] 5.77%

CSc1cccc(NC(=O)CN(c2cc(C)ccc2C)S(C)(=O)=O)c1
inactive: growth inhibition [1] -4.02% | growth inhibition [2] -2.52% | viability increase [3] -3.54% | viability [4] 77.4% | viability [5] 79.8% | inhibition [6] -0.95% | RAM network inhibition [7] 1.46%

CCCCC(CC)CNC(=O)CCS(=O)(=O)c1cccc2nsnc12 (stereo unspecified)
inactive: growth inhibition [1] -14.8% | growth inhibition [2] -21.5% | viability increase [3] -2.97% | viability [4] 85.7% | viability [5] 91.7% | inhibition [6] 3.19% | RAM network inhibition [7] 4.78%

N#CCCN1CCN(S(=O)(=O)c2ccc(S(=O)(=O)NCc3ccccc3)cc2)CC1
inactive: growth inhibition [1] -3.28% | growth inhibition [2] -15.5% | viability increase [3] 0.18% | viability [4] 96% | viability [5] 100% | inhibition [6] 1.91% | RAM network inhibition [7] 3.5%

Cn1c(=O)c2cc(S(=O)(=O)NC(C(=O)N3CCCCCC3)c3ccccc3)ccc2n(C)c1=O (stereo unspecified)
inactive: growth inhibition [1] -16.6% | growth inhibition [2] -23.3% | viability increase [3] -1.22% | viability [4] 104% | viability [5] 89.1% | inhibition [6] 0.175% | RAM network inhibition [7] 2.61%
